Results as given in ChEMBL document CHEMBL2034871, “First-in-class, dual-action, 3,5-disubstituted indole derivatives having human nitric oxide synthase (nNOS) and norepinephrine reuptake inhibitory (NERI) activity for the treatment of neuropathic pain” (J Med Chem, 2012).

What was measured:
[1] = molecular target: Nitric oxide synthase, inducible (Homo sapiens, UniProt P35228); assay: Inhibition of human iNOS expressed in baculovirus-infected insect sf9 cells assessed as conversion of [3H]-L-arginine to [3H]-L-citrulline preincubated for 15 mins with compound measured after 45 mins by scintillation counting
[2] = molecular target: Sodium-dependent noradrenaline transporter (Homo sapiens, UniProt P23975); assay: Displacement of [3H]nisoxetine from human NET expressed in CHO cells after 120 mins by scintillation counting; type: cell-based
Method in brief: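 Membranes from hNET-transfected CHO cells (20 μg protein) incubated 120 min at 4 °C with 1 nM [3H]nisoxetine in 50 mM Tris-HCl pH 7.4, 120 mM NaCl, 5 mM KCl. Nonspecific binding defined with 1 μM desipramine. Filtered on PEI-soaked GF/B and counted.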

[3] = molecular target: T1, Cytochrome P450 1A2 (Homo sapiens, UniProt P05177); assay: Inhibition of CYP1A2; type: ADME
T1 sequence (P05177 whole entry): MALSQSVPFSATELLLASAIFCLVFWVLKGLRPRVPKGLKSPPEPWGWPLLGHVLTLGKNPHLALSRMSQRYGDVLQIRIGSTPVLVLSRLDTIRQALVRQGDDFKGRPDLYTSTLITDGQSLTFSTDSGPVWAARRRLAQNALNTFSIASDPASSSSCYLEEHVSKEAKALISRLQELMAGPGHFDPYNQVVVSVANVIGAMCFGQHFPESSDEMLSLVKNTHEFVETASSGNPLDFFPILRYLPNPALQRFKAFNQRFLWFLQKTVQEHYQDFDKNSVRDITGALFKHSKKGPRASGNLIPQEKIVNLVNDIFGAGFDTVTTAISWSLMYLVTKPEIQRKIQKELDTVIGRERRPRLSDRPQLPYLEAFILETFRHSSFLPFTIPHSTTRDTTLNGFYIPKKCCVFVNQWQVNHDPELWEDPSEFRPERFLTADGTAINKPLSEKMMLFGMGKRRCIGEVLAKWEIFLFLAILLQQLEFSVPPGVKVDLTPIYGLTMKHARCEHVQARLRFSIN

[4] = molecular target: Cytochrome P450 2C9 (Homo sapiens, UniProt P11712); assay: Inhibition of CYP2C9; type: ADME
[5] = molecular target: Cytochrome P450 2C19 (Homo sapiens, UniProt P33261); assay: Inhibition of CYP2C19; type: ADME
[6] = molecular target: Cytochrome P450 3A4 (Homo sapiens, UniProt P08684); assay: Inhibition of CYP3A4; type: ADME
[7] = Vasoconstrictive activity in U46619 precontracted human arteries assessed as inhibition of acetylcholine-induced vasorelaxation at 100 uM after 50 mins; type: tissue-based, Artery
Method in brief: (§1)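 Human resistance artery rings (~2 mm) from surgical tissue, wire-mounted in myograph baths of Krebs PSS at 37 °C, gassed with 95% O2/5% CO2. […] Compound given 50 min with or without L-arginine, then U46619 preconstriction and ACh curves (1×10⁻¹⁰ to 1×10⁻⁵ M). Responses as % of maximal U46619 contraction.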

[8] = Vasoconstrictive activity in U46619 precontracted human arteries assessed as inhibition of acetylcholine-induced vasorelaxation at 100 uM after 50 mins in presence of L-arginine; type: tissue-based, Artery; method in brief: as §1
[9] = test system: Rattus norvegicus; assay: Antihyperalgesic activity in L5/L6 SNL Sprague-Dawley rat model of […] model assessed as reversal of thermal hyperalgesia at 30 mg/kg, ip measured after 30 mins; type: functional; conditions: route intraperitoneal
Method in brief: (§2)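 Sprague-Dawley rats under halothane had L5 and L6 spinal nerves tightly ligated with 4-0 silk distal to the DRG, then recovered singly housed. Drug given intraperitoneally. Mechanical withdrawal threshold and radiant-heat withdrawal latency of the affected hind paw were measured.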

[10] = test system: Rattus norvegicus; assay: Antiallodynic activity in L5/L6 SNL Sprague-Dawley rat model of […] model assessed as reversal of mechanical force-induced allodynia at 30 mg/kg, ip measured after 30 mins; type: functional; conditions: route intraperitoneal; method in brief: as §2
[11] = test system: Hepatocyte; assay: Metabolic stability in human liver hepatocytes assessed as compound turnover after 120 mins; type: ADME, cell-based; conditions: 2 h
[12] = test system: Hepatocyte; assay: Metabolic stability in primates liver hepatocytes assessed as compound turnover after 120 mins; type: ADME, cell-based; conditions: 2 h
[13] = Metabolic stability in dog liver hepatocytes assessed as compound turnover after 120 mins; type: ADME, cell-based, Canis lupus familiaris, Hepatocyte; conditions: 2 h
[14] = test system: Hepatocyte; assay: Metabolic stability in rat liver hepatocytes assessed as compound turnover after 120 mins; type: ADME, cell-based; conditions: 2 h
[15] = molecular target: Cytochrome P450 2D6 (Homo sapiens, UniProt P10635); assay: Inhibition of CYP2D6; type: ADME
[16] = molecular target: Mu-type opioid receptor (Homo sapiens) (UniProt P35372); assay: Inhibition of mu opioid receptor at 10 uM
Method in brief: (§3)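 Broad in vitro receptor binding screen at one concentration, 10 μM. Specific binding taken as total minus nonspecific binding with excess unlabeled ligand. […] A reference compound was run concurrently in each assay.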

[17] = Inhibition of sigma receptor at 10 uM; method in brief: as §3
[18] = molecular target: T2, Muscarinic acetylcholine receptor M1 (Homo sapiens) (UniProt P11229); assay: Inhibition of human muscarinic M1 receptor at 10 uM; method in brief: as §3
T2 sequence (whole entry): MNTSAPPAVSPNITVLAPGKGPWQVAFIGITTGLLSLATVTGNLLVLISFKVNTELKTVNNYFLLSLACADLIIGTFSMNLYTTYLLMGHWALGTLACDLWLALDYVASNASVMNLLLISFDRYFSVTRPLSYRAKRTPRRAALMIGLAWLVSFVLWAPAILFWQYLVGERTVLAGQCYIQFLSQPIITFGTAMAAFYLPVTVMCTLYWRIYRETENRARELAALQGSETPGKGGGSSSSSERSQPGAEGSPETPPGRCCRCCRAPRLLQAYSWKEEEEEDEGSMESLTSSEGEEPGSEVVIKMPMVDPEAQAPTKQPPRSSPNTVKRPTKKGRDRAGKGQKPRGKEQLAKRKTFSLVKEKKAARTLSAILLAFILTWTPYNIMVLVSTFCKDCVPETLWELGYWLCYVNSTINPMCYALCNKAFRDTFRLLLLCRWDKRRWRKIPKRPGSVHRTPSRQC

[19] = molecular target: T3, Muscarinic acetylcholine receptor M2 (Homo sapiens) (UniProt P08172); assay: Inhibition of human muscarinic M2 receptor at 10 uM; method in brief: as §3
T3 sequence (whole entry): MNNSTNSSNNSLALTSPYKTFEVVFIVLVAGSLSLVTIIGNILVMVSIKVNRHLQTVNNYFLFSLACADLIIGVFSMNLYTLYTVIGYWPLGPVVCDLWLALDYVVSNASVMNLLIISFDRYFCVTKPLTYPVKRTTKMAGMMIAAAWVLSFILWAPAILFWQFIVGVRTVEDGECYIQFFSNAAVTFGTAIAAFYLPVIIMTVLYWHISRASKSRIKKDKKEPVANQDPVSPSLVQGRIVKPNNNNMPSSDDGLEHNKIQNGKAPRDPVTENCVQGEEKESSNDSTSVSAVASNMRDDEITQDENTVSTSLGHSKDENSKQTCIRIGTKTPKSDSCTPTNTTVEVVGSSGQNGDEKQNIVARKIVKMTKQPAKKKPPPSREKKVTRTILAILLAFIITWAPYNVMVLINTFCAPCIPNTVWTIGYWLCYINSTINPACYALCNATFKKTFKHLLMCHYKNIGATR

[20] = molecular target: Muscarinic acetylcholine receptor M3 (Homo sapiens) (UniProt P20309); assay: Inhibition of human muscarinic M3 receptor at 10 uM; method in brief: as §3
[21] = molecular target: T4, Muscarinic acetylcholine receptor M4 (Homo sapiens) (UniProt P08173); assay: Inhibition of human muscarinic M4 receptor at 10 uM; method in brief: as §3
T4 sequence (whole entry): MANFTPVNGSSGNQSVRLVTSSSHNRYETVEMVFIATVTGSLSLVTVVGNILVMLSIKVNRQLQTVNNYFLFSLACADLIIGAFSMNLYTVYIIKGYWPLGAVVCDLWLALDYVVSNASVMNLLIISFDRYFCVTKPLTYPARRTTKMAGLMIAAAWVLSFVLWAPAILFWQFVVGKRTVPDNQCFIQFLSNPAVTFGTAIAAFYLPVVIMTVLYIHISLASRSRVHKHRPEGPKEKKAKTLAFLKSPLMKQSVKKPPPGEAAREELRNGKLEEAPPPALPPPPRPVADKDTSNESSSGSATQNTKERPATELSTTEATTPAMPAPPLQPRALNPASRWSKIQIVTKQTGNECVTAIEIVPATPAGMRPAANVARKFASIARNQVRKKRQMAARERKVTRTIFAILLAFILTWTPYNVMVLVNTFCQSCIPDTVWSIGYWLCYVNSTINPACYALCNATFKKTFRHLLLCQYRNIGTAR

[22] = molecular target: T5, Muscarinic acetylcholine receptor M5 (Homo sapiens) (UniProt P08912); assay: Inhibition of human muscarinic M5 receptor at 10 uM; method in brief: as §3
T5 sequence (whole entry): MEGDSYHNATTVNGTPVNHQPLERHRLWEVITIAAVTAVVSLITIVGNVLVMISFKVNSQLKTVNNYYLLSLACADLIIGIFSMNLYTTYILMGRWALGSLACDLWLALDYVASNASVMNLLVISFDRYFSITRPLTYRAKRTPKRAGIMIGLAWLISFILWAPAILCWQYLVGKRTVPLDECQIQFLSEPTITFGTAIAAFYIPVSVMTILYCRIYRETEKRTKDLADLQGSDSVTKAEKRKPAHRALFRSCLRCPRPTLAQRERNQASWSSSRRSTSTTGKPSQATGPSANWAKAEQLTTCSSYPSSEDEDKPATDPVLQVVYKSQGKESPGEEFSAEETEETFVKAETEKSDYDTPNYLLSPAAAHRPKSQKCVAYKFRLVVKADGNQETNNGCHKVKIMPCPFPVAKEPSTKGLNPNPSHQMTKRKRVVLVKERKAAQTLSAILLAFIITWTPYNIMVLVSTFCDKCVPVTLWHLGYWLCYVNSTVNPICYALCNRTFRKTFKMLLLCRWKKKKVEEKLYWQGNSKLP

Sequence of Nitric oxide synthase, inducible (P35228 whole entry): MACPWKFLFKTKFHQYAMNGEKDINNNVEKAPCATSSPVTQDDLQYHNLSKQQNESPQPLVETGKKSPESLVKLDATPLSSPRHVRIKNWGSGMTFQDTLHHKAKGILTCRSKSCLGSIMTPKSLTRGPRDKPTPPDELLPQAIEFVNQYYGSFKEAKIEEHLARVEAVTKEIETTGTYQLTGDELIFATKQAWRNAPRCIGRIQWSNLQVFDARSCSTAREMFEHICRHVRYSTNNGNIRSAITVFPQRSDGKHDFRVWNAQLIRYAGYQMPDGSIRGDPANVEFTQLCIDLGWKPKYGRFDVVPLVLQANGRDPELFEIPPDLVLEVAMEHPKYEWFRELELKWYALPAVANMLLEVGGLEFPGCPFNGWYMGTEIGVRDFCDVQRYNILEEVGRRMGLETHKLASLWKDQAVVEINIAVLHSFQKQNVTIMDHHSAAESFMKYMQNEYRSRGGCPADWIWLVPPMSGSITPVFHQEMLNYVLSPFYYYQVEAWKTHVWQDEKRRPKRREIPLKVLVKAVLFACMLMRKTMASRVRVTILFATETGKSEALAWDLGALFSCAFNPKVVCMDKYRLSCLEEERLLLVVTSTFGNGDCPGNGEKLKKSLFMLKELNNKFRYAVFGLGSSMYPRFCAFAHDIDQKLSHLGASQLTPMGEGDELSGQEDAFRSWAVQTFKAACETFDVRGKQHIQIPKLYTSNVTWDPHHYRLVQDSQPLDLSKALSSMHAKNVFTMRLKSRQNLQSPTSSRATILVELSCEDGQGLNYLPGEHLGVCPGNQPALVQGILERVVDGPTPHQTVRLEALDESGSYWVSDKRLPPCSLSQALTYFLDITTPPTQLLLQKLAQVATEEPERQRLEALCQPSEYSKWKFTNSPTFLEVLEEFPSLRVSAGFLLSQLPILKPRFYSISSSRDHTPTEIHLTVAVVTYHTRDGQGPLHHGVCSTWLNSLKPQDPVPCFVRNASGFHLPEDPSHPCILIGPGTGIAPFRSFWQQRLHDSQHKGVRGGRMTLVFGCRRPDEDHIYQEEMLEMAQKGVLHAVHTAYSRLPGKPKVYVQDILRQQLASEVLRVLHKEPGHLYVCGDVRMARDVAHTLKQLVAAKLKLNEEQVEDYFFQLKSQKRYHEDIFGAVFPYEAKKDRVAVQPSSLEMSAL
Sequence of Cytochrome P450 2C19 (P33261 whole entry): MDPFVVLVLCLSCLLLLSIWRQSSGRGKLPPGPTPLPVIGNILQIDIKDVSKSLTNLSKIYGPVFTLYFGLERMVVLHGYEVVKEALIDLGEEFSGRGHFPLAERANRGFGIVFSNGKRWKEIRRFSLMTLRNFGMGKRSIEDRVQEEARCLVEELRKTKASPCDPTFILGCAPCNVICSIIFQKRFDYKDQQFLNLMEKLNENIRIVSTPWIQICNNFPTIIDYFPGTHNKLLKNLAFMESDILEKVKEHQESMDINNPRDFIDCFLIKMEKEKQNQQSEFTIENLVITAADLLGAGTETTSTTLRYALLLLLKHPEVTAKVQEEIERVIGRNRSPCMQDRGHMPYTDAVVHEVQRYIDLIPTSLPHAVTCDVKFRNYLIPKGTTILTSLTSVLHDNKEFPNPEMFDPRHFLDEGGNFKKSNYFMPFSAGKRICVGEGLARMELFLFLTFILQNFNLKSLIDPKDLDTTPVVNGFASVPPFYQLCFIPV
Sequence of Mu-type opioid receptor (Homo sapiens) (P35372 whole entry): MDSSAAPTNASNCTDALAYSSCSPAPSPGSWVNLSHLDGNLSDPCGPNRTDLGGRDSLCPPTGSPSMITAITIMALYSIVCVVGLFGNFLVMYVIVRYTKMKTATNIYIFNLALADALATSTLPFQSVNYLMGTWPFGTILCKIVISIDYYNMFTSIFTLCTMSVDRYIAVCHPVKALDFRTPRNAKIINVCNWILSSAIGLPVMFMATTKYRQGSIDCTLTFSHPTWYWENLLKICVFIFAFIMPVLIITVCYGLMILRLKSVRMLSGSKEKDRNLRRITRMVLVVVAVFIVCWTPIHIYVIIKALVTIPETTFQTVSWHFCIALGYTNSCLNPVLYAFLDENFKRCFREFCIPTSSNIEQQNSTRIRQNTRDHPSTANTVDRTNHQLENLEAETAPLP
Sequence of Sodium-dependent noradrenaline transporter (P23975 whole entry): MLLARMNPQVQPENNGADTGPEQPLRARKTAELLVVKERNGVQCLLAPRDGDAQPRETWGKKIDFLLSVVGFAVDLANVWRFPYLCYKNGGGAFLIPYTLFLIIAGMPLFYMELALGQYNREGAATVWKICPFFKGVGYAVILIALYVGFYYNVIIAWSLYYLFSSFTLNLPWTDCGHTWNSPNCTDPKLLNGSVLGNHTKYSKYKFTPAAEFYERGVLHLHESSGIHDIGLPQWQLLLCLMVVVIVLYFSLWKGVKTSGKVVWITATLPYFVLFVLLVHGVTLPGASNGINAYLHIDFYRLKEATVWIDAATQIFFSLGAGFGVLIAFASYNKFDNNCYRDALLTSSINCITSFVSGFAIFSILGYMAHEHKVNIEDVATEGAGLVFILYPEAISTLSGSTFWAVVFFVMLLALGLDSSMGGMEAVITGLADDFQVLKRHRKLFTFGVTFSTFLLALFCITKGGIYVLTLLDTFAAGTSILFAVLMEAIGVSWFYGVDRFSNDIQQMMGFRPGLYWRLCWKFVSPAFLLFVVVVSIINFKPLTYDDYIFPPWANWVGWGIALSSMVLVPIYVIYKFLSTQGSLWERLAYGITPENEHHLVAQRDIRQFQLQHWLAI
Sequence of Cytochrome P450 2D6 (P10635 whole entry): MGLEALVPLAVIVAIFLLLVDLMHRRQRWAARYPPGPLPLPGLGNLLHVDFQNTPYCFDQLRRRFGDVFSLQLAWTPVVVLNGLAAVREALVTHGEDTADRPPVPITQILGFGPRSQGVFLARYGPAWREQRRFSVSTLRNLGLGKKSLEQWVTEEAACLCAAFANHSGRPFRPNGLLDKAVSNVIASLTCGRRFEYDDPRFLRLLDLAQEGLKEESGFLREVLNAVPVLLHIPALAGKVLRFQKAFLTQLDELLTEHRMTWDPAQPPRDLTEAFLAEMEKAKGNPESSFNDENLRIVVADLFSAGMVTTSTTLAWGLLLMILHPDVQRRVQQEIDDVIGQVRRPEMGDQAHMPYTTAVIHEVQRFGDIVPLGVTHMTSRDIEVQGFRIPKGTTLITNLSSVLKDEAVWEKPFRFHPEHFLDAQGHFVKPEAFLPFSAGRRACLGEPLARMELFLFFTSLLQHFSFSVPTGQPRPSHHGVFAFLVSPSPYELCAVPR
Sequence of Muscarinic acetylcholine receptor M3 (Homo sapiens) (P20309 whole entry, looked up): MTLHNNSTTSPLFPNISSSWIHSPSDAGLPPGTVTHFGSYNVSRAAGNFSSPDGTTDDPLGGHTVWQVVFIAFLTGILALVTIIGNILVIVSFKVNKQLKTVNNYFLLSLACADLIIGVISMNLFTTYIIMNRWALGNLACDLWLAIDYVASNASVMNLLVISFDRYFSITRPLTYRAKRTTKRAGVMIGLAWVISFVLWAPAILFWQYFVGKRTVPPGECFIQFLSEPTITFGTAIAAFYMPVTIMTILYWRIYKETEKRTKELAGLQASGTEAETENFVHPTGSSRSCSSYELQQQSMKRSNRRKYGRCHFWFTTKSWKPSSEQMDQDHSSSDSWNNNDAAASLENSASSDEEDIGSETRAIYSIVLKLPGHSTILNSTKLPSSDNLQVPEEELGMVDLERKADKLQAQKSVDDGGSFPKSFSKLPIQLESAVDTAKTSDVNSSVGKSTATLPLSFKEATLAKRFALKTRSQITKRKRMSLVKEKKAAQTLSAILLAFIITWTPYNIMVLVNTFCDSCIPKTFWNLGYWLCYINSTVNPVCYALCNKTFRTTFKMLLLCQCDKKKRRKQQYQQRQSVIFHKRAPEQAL
Sequence of Cytochrome P450 3A4 (P08684 whole entry): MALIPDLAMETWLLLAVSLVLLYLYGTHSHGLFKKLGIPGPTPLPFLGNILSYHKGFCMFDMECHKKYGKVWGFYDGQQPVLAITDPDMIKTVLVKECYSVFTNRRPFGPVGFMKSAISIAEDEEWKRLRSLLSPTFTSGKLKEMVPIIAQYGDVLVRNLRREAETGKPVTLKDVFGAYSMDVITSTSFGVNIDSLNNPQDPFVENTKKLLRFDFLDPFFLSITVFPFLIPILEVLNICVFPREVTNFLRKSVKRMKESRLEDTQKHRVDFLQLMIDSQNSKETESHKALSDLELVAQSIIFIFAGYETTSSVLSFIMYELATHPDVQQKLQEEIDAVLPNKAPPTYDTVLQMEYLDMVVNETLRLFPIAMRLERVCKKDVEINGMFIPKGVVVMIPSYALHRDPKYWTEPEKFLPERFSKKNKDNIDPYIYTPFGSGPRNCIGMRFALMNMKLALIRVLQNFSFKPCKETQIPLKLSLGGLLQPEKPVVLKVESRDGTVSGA
Sequence of Cytochrome P450 2C9 (P11712 whole entry): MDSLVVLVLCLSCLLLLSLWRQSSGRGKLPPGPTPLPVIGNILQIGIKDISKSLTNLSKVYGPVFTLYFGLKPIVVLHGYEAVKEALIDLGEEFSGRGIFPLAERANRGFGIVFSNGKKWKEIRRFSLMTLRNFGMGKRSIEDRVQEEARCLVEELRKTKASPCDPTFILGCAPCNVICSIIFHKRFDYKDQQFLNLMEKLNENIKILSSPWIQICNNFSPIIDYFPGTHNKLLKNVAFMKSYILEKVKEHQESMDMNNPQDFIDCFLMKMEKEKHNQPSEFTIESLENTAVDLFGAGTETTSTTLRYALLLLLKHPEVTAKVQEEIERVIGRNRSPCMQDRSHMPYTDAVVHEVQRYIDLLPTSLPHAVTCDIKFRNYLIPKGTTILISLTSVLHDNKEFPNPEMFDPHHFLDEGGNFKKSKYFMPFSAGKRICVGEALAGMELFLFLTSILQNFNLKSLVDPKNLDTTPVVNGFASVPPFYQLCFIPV

## CNC1CCCC(c2c[nH]c3ccc(NC(=N)c4cccs4)cc23)C1.Cl (single isomer, unassigned; (+))
[1]
  IC50: 6.76 µM
[2]
  IC50: 1 µM
[3]
  IC50: Not Active
[4]
  IC50: Not Active
[5]
  IC50: > 100 µM
[6]
  IC50: 100 µM
[7]
  Activity: Non-toxic
[8]
  Activity: Non-toxic
[9]
  Activity: 96%
[10]
  Activity: 90%
[11]
  Stability: Stable
[12]
  Stability: Stable
[13]
  Stability: Stable
[14]
  Stability: Stable
[15]
  IC50: 5.14 µM

## CNC1CCCC(c2c[nH]c3ccc(NC(=N)c4cccs4)cc23)C1 (single isomer, unassigned; (+))
[16]
  inhibition: 53%
[17]
  inhibition: 61%
[18]
  inhibition: 80%
[19]
  inhibition: 87%
[20]
  inhibition: 88%
[21]
  inhibition: 93%
[22]
  inhibition: 87%
